Measured values taken from ChEMBL document CHEMBL3102838, “Synthesis of RCAI-172 (C6 epimer of RCAI-147) and its biological activity” (2014).
Activity calls are given as the source filed them. The rule behind the calls is not given here.

What was measured:
Mus musculus [1] = assay: Immunostimulatory activity in C57BL/6 mouse autoimmune encephalomyelitis model inoculated with compound-treated GM-CSF-induced dendritic cells administered on day 3 and 5; assay type: functional, organism-based
In short: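 EAE in female C57BL/6 mice was induced on day 1 by subcutaneous MOG35-55/CFA emulsion at two lower-back sites, with an additional adjuvant given intraperitoneally on days 1 and 3. Bone-marrow GM-DC were raised with GM-CSF (10 ng/mL, 5 days), CD11c-enriched, then pulsed with glycolipid (100 ng/mL; 5×10^6 cells/mL, 24 h). Mice were scored daily to day 30 on a 0–5 scale in 0.5 steps.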

Mus musculus [2] = assay: Immunomodulatory activity in mouse assessed as reduction of IL-4 secretion at 10 ug/mL, iv relative to RCAI-147; assay type: functional; design: scale not given: the % may be the effect or the level left
Mus musculus [3] = species on record: Mus musculus; assay: Ratio for reduction of IL-4 secretion in mouse to reduction of IFNgamma secretion in mouse; assay type: functional
Mus musculus [4] = assay: Immunomodulatory activity in mouse assessed as reduction of IL-4 secretion at 10 ug/mL, iv relative to KRN7000; assay type: functional; design: scale not given: the % may be the effect or the level left
In short: (§1)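 Female-unspecified mice given glycolipid via tail vein: DMSO stock (1.0 mg/mL) diluted to 10 μg/mL in Dulbecco's PBS just before use; 200 μL injected (2 μg/mouse). Retro-orbital blood drawn into heparinized capillaries at set time points and plasma prepared. Plasma IFN-γ and IL-4 quantified by cytometric bead array. Means ±SD, three mice.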

Mus musculus [5] = assay: Immunomodulatory activity in mouse assessed as reduction of IFNgamma secretion at 10 ug/mL, iv relative to KRN7000; assay type: functional; design: scale not given: the % may be the effect or the level left; in short: as §1
Mus musculus [6] = assay: Immunomodulatory activity in mouse assessed as IFNgamma secretion at 10 ug/mL, iv relative to KRN7000; assay type: functional; in short: as §1
Mus musculus [7] = assay: Immunomodulatory activity in mouse assessed as increase in IL-4 secretion at 10 ug/mL, iv relative to KRN7000; assay type: functional; in short: as §1
Mus musculus [8] = assay: Immunomodulatory activity in mouse assessed as IL-4 secretion at 10 ug/mL, iv relative to KRN7000; assay type: functional; in short: as §1
Mus musculus [9] = assay: Immunostimulatory activity in C57BL/6 mouse autoimmune encephalomyelitis model assessed as IL-4 secretion inoculated with compound-treated GM-CSF-induced dendritic cells administered on day 3 and 5 relative to KRN7000; assay type: functional
Mus musculus [10] = assay: Immunostimulatory activity in C57BL/6 mouse autoimmune encephalomyelitis model assessed as decrease in IFNgamma secretion inoculated with compound-treated GM-CSF-induced dendritic cells administered on day 3 and 5 relative to KRN7000; assay type: functional; design: scale not given: the % may be the effect or the level left

CCCCCCCCCCCCCCCCCCCCCCC[C@@H](O)[C@@H](O)C(=O)N[C@@H](CO[C@H]1O[C@H](CO)[C@H](O)[C@H](O)[C@H]1O)[C@H](O)[C@H](O)[C@@H](O)[C@H](O)CCCCCCCCCCCC
Activity (Mus musculus [1]): inactive | Activity (Mus musculus [2]): 61% | Ratio (Mus musculus [3]): 8.6 | Activity (Mus musculus [4]): 35.3% | Activity (Mus musculus [5]): 4.1%

CCCCCCCCCCCCCCCCCCCCCCC[C@@H](O)[C@@H](O)C(=O)N[C@@H](CO[C@H]1O[C@H](CO)[C@H](O)[C@H](O)[C@H]1O)[C@H](O)[C@H](O)CCCCCCCCCCCCCC
Activity (Mus musculus [6]): 41% | Activity (Mus musculus [7]): 138% | Ratio (Mus musculus [3]): 3.4

CCCCCCCCCCCCCCCCCCCCCCCCCC(=O)N[C@@H](CO[C@H]1O[C@H](CO)[C@H](O)[C@H](O)[C@H]1O)[C@H](O)CC[C@@H](O)CCCCCCCCCCCC
Activity (Mus musculus [8]): 75% | Activity (Mus musculus [6]): 160%

CCCCCCCCCCCCCCCCCCCCCCC[C@@H](O)[C@@H](O)C(=O)N[C@@H](CO[C@H]1O[C@H](CO)[C@H](O)[C@H](O)[C@H]1O)[C@H](O)[C@H](O)[C@@H](O)[C@@H](O)CCCCCCCCCCCC
Activity (Mus musculus [9]): >60% | Activity (Mus musculus [10]): <5% | Ratio (Mus musculus [3]): 14 | Activity (Mus musculus [4]): 70% | Activity (Mus musculus [5]): 5%

CCCCCCCCCCCCCCCCCCCCCC[C@@H](O)[C@@H](O)[C@@H](O)C(=O)N[C@@H](CO[C@H]1O[C@H](CO)[C@H](O)[C@H](O)[C@H]1O)[C@H](O)[C@H](O)CCCCCCCCCCCCCC
Activity (Mus musculus [9]): >60% | Activity (Mus musculus [10]): <5%

CCCCCCCCCCCCCCCCCCCCCCCCCC(=O)N[C@@H](CO[C@H]1O[C@H](CO)[C@H](O)[C@H](O)[C@H]1O)[C@H](O)CC[C@H](O)CCCCCCCCCCCC
Activity (Mus musculus [8]): 19% | Activity (Mus musculus [6]): 64%
